Measured values published in ChEMBL document CHEMBL1649343, “Pulicatins A-E, neuroactive thiazoline metabolites from cone snail-associated bacteria” (J Nat Prod, 2010).
Calls of active or inactive are those of the source. The rule behind the calls is not given here.

Experiments:
Homo sapiens [1] = species: Homo sapiens; test: Selectivity ratio of Ki for human 5HT6 receptor to Ki for human 5HT2B receptor
Homo sapiens [2] = species: Homo sapiens; test: Selectivity ratio of Ki for human 5HT2C receptor to Ki for human 5HT2B receptor
[3] = molecular target: 5-hydroxytryptamine receptor 1D (Homo sapiens) (UniProt P28221); test: Binding affinity to human 5HT1D receptor at 10 uM by radioligand displacement assay
Chain of 5-hydroxytryptamine receptor 1D (Homo sapiens) (P28221 whole entry): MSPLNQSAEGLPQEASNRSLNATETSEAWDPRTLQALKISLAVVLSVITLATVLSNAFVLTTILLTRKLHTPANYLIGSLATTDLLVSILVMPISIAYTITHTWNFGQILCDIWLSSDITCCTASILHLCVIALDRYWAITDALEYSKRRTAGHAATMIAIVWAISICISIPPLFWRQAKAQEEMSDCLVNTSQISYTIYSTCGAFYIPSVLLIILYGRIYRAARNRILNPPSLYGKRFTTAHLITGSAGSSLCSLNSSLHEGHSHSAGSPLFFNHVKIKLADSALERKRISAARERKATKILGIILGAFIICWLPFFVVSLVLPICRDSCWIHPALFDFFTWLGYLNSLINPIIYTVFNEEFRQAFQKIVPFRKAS
Procedure, shortened: (§1)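 Primary screen run by the PDSP/NIMH across a 46-target panel. Each compound was tested at a final concentration of 10 µM by radioligand displacement, and initial hits were obtained from this screen.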

[4] = molecular target: 5-hydroxytryptamine receptor 1E (Homo sapiens) (UniProt P28566); test: Binding affinity to human 5HT1E receptor at 10 uM by radioligand displacement assay; procedure, shortened: as §1
Chain of 5-hydroxytryptamine receptor 1E (Homo sapiens) (P28566 whole entry): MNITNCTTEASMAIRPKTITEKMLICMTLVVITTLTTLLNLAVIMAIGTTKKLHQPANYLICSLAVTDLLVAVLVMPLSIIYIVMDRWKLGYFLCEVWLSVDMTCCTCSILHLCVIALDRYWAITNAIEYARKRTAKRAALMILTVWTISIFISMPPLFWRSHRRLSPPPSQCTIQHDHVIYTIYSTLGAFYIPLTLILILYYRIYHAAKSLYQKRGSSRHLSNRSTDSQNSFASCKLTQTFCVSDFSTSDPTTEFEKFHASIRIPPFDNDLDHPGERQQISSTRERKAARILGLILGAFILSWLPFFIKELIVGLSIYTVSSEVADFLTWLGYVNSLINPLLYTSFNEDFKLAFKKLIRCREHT

[5] = molecular target: 5-hydroxytryptamine receptor 1B (Homo sapiens) (UniProt P28222); test: Binding affinity to human 5HT1B receptor at 10 uM by radioligand displacement assay; procedure, shortened: as §1
Chain of 5-hydroxytryptamine receptor 1B (Homo sapiens) (P28222 whole entry): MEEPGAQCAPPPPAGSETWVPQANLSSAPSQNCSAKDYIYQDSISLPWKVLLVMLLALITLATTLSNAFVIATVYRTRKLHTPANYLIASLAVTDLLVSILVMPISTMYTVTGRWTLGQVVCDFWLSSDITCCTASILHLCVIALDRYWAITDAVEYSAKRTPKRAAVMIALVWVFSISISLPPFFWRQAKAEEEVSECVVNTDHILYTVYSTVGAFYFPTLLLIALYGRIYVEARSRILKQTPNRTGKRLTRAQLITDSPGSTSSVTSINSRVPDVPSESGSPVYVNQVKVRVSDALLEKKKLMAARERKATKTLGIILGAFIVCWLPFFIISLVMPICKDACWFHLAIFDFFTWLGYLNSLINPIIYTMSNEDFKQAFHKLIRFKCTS

[6] = molecular target: T1, 5-hydroxytryptamine receptor 3A (Homo sapiens) (UniProt P46098); test: Binding affinity to human 5HT3 receptor at 10 uM by radioligand displacement assay; procedure, shortened: as §1
T1 sequence (whole entry): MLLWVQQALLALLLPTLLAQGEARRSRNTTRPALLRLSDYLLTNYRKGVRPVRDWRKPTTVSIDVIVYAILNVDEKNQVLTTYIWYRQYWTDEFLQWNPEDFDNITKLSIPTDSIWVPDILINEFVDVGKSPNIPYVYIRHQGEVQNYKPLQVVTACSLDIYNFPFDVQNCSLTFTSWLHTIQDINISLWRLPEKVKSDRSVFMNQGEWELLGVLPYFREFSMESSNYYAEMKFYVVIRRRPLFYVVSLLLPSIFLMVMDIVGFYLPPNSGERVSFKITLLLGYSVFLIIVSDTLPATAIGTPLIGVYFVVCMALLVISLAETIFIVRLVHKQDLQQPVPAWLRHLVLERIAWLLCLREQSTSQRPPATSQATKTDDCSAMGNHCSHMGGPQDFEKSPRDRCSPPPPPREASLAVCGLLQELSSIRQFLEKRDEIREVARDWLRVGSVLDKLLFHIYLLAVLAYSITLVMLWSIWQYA

Homo sapiens [7] = species: Homo sapiens; test: Selectivity ratio of Ki for human 5HT1D receptor to Ki for human 5HT2B receptor
[8] = molecular target: 5-hydroxytryptamine receptor 2A (Homo sapiens) (UniProt P28223); test: Binding affinity to human 5HT2A receptor at 10 uM by radioligand displacement assay; procedure, shortened: as §1
Chain of 5-hydroxytryptamine receptor 2A (Homo sapiens) (P28223 whole entry): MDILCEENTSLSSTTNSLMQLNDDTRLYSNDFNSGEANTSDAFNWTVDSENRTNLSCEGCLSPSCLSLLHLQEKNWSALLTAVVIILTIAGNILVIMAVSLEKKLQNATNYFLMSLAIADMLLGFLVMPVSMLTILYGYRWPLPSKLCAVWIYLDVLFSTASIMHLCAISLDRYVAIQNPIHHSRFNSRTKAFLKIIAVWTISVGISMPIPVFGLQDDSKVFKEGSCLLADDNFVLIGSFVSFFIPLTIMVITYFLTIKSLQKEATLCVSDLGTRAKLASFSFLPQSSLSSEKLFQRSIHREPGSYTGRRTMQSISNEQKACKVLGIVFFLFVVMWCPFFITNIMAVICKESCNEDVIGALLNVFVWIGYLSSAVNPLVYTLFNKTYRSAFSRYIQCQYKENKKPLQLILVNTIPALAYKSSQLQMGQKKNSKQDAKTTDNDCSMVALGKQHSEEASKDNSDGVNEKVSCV

Homo sapiens [9] = species: Homo sapiens; test: Selectivity ratio of Ki for human 5HT2A receptor to Ki for human 5HT2B receptor
Homo sapiens [10] = species: Homo sapiens; test: Selectivity ratio of Ki for human 5HT1B receptor to Ki for human 5HT2B receptor
[11] = molecular target: 5-hydroxytryptamine receptor 4 (Homo sapiens) (UniProt Q13639); test: Binding affinity to human 5HT4 receptor at 10 uM by radioligand displacement assay; procedure, shortened: as §1
Chain of 5-hydroxytryptamine receptor 4 (Homo sapiens) (Q13639 whole entry): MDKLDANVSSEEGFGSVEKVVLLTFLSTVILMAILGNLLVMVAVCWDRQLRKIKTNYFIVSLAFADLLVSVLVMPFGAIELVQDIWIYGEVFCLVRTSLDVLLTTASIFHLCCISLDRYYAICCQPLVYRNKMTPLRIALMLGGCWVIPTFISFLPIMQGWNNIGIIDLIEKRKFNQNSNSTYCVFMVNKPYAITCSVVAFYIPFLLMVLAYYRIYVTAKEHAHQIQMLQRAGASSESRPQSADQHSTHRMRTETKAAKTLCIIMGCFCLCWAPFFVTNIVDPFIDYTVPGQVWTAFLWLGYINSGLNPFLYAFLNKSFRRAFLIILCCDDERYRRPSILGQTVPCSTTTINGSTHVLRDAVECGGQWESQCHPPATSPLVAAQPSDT

[12] = molecular target: T2, 5-hydroxytryptamine receptor 1A (Homo sapiens) (UniProt P08908); test: Binding affinity to human 5HT1A receptor at 10 uM by radioligand displacement assay; procedure, shortened: as §1
T2 sequence (whole entry): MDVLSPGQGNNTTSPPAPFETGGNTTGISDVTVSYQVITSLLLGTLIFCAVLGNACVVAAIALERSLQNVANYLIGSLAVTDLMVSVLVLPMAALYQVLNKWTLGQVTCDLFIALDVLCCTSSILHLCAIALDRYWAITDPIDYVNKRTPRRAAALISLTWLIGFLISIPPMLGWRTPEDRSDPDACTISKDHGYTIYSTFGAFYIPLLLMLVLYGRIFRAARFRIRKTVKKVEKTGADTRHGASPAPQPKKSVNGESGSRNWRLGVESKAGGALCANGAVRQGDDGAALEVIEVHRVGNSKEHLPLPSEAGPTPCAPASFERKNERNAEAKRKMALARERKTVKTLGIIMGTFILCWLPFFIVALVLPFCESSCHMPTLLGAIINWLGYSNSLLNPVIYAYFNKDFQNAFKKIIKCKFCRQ

Homo sapiens [13] = species: Homo sapiens; test: Selectivity ratio of Ki for human 5HT1E receptor to Ki for human 5HT2B receptor
[14] = molecular target: 5-hydroxytryptamine receptor 7 (Homo sapiens) (UniProt P34969); test: Binding affinity to human 5HT7 receptor at 10 uM by radioligand displacement assay; procedure, shortened: as §1
Chain of 5-hydroxytryptamine receptor 7 (Homo sapiens) (P34969 whole entry): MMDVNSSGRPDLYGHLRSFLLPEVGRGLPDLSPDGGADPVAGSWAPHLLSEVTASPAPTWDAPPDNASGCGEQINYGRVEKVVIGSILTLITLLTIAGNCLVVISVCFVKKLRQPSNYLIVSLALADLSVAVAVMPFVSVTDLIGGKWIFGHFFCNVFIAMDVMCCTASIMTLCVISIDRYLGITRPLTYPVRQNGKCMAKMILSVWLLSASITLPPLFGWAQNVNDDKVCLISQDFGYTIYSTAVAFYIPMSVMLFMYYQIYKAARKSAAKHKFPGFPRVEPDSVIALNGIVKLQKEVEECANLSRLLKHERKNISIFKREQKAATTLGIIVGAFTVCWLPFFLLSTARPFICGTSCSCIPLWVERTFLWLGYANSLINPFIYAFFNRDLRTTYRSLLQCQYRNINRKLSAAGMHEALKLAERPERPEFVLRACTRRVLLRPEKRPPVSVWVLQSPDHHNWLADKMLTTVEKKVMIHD

[15] = molecular target: 5-hydroxytryptamine receptor 2B (Mus musculus) (UniProt Q02152); test: Increase of 5HT2B receptor-mediated KCL-induced intracellular calcium influx in mouse DRG neurons at 20 ug/ml; format: functional, cell-based
Chain of 5-hydroxytryptamine receptor 2B (Mus musculus) (Q02152 whole entry): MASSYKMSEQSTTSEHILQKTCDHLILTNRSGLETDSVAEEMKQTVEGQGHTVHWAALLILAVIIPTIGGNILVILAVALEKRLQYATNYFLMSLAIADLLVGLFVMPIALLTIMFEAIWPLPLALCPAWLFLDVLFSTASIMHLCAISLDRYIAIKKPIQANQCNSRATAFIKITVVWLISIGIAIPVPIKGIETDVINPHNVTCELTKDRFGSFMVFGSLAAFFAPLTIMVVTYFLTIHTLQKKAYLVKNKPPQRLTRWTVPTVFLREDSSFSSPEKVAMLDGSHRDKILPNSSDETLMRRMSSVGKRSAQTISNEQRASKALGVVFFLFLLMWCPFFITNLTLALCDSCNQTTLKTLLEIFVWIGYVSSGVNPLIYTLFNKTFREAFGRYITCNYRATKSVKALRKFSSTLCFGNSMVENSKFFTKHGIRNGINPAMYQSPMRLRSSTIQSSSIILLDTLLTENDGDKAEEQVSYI
Procedure, shortened: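 Dorsal root ganglia cells from the cervical and lumbar regions of mice were loaded with Fura-2 AM and imaged individually by fluorescence microscopy at 20 to 25 °C. After baseline, cells were given 25 mM KCl and washed. After return to baseline, compound was applied at 20 µg/mL, then replaced with 25 mM KCl while intracellular Ca2+ was monitored.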

[16] = molecular target: T3, 5-hydroxytryptamine receptor 2C (Homo sapiens) (UniProt P28335); test: Binding affinity to human 5HT2C receptor at 10 uM by radioligand displacement assay; procedure, shortened: as §1
T3 sequence (whole entry): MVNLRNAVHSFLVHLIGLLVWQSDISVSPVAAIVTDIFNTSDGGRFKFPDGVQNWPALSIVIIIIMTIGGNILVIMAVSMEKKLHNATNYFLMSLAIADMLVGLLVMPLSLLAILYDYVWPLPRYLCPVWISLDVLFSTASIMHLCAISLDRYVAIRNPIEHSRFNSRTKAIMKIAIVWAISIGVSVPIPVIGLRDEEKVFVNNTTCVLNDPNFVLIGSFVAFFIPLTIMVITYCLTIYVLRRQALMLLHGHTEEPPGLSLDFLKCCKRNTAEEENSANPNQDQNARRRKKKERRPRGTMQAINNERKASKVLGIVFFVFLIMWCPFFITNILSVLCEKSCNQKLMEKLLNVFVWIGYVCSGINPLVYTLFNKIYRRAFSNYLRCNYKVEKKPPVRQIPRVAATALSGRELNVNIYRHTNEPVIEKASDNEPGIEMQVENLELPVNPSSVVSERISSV

[17] = molecular target: 5-hydroxytryptamine receptor 6 (Homo sapiens) (UniProt P50406); test: Binding affinity to human 5HT6 receptor at 10 uM by radioligand displacement assay; procedure, shortened: as §1
Chain of 5-hydroxytryptamine receptor 6 (Homo sapiens) (P50406 whole entry): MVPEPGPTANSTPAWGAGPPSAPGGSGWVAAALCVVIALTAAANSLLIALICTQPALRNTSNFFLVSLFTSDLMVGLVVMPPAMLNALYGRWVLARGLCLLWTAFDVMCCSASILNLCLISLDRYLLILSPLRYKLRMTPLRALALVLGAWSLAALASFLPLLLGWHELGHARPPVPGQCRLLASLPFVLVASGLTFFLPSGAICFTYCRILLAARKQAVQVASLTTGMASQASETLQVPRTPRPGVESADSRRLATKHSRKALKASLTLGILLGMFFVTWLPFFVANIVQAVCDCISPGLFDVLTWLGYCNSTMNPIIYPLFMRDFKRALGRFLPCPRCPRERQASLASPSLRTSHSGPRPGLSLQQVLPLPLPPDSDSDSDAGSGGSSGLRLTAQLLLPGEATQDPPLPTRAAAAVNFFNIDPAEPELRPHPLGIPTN

Homo sapiens [18] = species: Homo sapiens; test: Selectivity ratio of Ki for human 5HT5A receptor to Ki for human 5HT2B receptor
Homo sapiens [19] = species: Homo sapiens; test: Selectivity ratio of Ki for human 5HT4 receptor to Ki for human 5HT2B receptor
Homo sapiens [20] = species: Homo sapiens; test: Selectivity ratio of Ki for human 5HT3 receptor to Ki for human 5HT2B receptor
Homo sapiens [21] = species: Homo sapiens; test: Selectivity ratio of Ki for human 5HT1A receptor to Ki for human 5HT2B receptor
Homo sapiens [22] = species: Homo sapiens; test: Selectivity ratio of Ki for human 5HT7 receptor to Ki for human 5HT2B receptor
[23] = molecular target: 5-hydroxytryptamine receptor 5A (Homo sapiens) (UniProt P47898); test: Binding affinity to human 5HT5A receptor at 10 uM by radioligand displacement assay; procedure, shortened: as §1
Chain of 5-hydroxytryptamine receptor 5A (Homo sapiens) (P47898 whole entry): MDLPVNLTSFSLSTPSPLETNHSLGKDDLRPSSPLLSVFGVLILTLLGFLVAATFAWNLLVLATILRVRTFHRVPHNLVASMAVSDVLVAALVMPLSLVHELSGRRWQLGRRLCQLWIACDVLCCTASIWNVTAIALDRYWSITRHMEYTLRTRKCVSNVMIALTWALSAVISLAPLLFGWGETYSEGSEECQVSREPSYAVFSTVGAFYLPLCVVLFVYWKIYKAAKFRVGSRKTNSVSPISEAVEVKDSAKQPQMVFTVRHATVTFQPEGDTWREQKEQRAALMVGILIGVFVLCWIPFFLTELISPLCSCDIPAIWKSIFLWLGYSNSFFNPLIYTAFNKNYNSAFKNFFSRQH

[24] = molecular target: Histamine H1 receptor (Homo sapiens) (UniProt P35367); test: Binding affinity to human histamine H1 receptor by radioligand displacement assay
Chain of Histamine H1 receptor (Homo sapiens) (P35367 whole entry): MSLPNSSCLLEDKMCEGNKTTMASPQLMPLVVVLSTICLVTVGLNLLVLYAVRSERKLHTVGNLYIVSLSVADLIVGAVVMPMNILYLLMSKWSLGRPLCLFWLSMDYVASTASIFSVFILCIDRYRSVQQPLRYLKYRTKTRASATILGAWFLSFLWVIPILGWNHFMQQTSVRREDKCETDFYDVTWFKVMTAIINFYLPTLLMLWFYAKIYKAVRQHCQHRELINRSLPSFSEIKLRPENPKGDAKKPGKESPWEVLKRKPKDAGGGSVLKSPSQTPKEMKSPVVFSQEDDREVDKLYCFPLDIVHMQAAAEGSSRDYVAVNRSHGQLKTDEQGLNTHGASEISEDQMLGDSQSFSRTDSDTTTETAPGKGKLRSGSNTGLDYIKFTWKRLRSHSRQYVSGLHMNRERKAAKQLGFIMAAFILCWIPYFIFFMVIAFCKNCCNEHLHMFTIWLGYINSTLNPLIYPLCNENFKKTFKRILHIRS

[25] = molecular target: Kappa-type opioid receptor (Homo sapiens) (UniProt P41145); test: Binding affinity to human kappa opioid receptor by radioligand displacement assay
Chain of Kappa-type opioid receptor (Homo sapiens) (P41145 whole entry): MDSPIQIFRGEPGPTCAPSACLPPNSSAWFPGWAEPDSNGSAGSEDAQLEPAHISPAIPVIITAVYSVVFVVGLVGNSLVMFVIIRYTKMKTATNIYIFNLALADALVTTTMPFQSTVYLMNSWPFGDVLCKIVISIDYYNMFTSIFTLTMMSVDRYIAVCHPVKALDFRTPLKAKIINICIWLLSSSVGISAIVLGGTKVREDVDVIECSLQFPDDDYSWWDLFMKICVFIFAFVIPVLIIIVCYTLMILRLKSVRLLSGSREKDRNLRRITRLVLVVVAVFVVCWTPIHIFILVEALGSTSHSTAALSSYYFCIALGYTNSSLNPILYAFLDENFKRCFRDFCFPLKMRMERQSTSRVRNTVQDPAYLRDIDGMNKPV

## C[C@@H]1SC(c2ccccc2O)=N[C@@H]1CO
Homo sapiens [1]
  Ratio Ki: 20
Homo sapiens [2]
  Ratio Ki: 20
[3]
  Activity: inactive
[4]
  Activity: inactive
[5]
  Activity: inactive
[6]
  Activity: inactive
Homo sapiens [7]
  Ratio Ki: 20
[8]
  Activity: inactive
Homo sapiens [9]
  Ratio Ki: 20
Homo sapiens [10]
  Ratio Ki: 20
[11]
  Activity: inactive
[12]
  Activity: inactive
Homo sapiens [13]
  Ratio Ki: 20
[14]
  Activity: inactive
[15]
  Activity: inactive
[16]
  Activity: inactive
[17]
  Activity: inactive
Homo sapiens [18]
  Ratio Ki: 20
Homo sapiens [19]
  Ratio Ki: 20
Homo sapiens [20]
  Ratio Ki: 20
Homo sapiens [21]
  Ratio Ki: 20
Homo sapiens [22]
  Ratio Ki: 20
[23]
  Activity: inactive

## NC(=O)c1csc(-c2ccccc2O)n1
[24]
  Activity: 517 nM

## NC(=O)C1CSC(c2ccccc2O)=N1 (stereo not drawn)
[24]
  Activity: 678 nM
[25]
  Activity: 3.71 µM
[15]
  Activity: Active

## OC[C@@H]1CSC(c2ccccc2O)=N1
[15]
  Activity: Active
